Data published in publication PMC6407616 (Molecular cell, 2018).
Changes are numbered by the printed parent chain. Names may count otherwise.

Assays:
[1] = molecular target: H3Kc9me3 601 dinucleosome with 20 bp DNA linker (Xenopus laevis); test: negative stain electron microscopy
ZMET2 [2] = molecular target: T1, ZMET2 (Zea mays, UniProt Q9AXT8); test: DNA methyltransferase assay on unmethylated or hemimethylated 38 bp duplexed DNA; format: biochemical; conditions: 300 nM 38 bp duplex; single-turnover, saturating ZMET2; no peptide; n=2
T1 sequence (Q9AXT8 1-912): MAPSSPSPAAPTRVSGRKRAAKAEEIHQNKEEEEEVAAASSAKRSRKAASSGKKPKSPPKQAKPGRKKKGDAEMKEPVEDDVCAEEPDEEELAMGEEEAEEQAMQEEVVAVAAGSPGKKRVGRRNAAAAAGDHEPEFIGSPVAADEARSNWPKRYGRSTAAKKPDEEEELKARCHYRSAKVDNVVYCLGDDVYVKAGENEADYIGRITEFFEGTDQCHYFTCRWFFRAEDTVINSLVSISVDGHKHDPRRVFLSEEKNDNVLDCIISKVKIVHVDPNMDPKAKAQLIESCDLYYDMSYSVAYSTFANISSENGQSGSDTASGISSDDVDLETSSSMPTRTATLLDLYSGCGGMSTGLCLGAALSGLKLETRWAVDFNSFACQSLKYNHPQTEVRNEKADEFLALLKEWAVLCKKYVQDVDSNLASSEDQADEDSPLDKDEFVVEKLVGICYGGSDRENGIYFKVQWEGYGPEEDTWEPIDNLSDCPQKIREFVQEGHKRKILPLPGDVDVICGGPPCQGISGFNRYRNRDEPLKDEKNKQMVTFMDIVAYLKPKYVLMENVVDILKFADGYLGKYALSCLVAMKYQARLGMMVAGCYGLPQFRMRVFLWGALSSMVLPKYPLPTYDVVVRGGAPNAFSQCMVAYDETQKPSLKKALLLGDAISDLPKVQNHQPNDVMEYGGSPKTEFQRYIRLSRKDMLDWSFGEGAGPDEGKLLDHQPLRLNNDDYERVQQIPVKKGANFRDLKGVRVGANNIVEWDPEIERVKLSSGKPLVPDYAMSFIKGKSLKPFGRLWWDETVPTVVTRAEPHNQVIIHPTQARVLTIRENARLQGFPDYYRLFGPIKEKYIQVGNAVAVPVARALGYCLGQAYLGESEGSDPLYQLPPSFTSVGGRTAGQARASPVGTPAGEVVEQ

ZMET2 [3] = molecular target: ZMET2 (Zea mays, UniProt Q9AXT8 1-912); test: fluorescence polarization
[4] = Size-exclusion chromatography coupled to multi angle light scattering; format: physicochemical; conditions: 20 mM Tris-HCl pH 8.0, 150 mM NaCl, 1 mM DTT; Figure S1E
Summary of the method: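 Recombinant ZMET2 was expressed with 0.2 mM IPTG at 20°C for 16–18 h, then purified by imidazole elution, TEV cleavage, Q anion exchange and Superdex 200 gel filtration. Samples were filtered and injected onto an S 050 size-exclusion column equilibrated overnight in MALS buffer. Molar mass was read by inline multi-angle light scattering with refractive index detection.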

naked 157 bp DNA = format: biochemical; conditions: in words, H3K9me0/2 peptides in trans, Figure S4E
[5] = FP binding of ZMET2 mutants to H3K9me2 tail peptides; conditions: in words; fluorescence polarization; n=2
H3Kc9me3 mononucleosomes = test: FP binding of ZMET2 mutants to H3Kc9me3 mononucleosomes; set-up: species or system Xenopus laevis

Q: Which stoichiometry N (ZMET2 per dinucleosome) [1] does the source give for “full-length recombinant ZMET2 (wild type) (from UniProt Q9AXT8 1-912) (enzyme)” here?
A: The stoichiometry N (ZMET2 per dinucleosome) was 1.

Q: For “unmethylated: AACGCAGCATGCGCTGCTAGC GCAGCTAGCGCTGCATG (DNA AACGCAGCATGCGCTGCTAGCGCAGCTAGCGCTGCATG; DNA, backbone not given here)”, which “rate constant, 38 bp duplexed DNA without peptide” value (ZMET2 [2]) is on record?
A: Its value is 5.3E-5 (±1.1E-5) min^−1.

B1: 38 bp unmethylated duplex (dsDNA)
DNA 1: AACGCAGCATGCGCTGCTAGCGCAGCTAGCGCTGCATG
DNA 2: CATGCAGCGCTAGCTGCGCTAGCAGCGCATGCTGCGTT
Q: With B1 as the molecule, how does the binding signal (ZMET2 [3]) read?
A: Its binding signal is 32 fold tighter than without H3K9me2.

B2: 38 bp hemimethylated duplex (dsDNA)
DNA 1: B1 DNA 1
DNA 2: B1 DNA 2
modifications: 5mC at positions 5, 14, 23 and 32 of strand 1; complement unmethylated
Q: With B2 as the molecule, how does the binding signal (ZMET2 [3]) read?
A: Its binding signal is 36 fold tighter than without H3K9me2.

B3: ZMET2: full-length recombinant maintenance DNA methyltransferase from Zea mays (protein)
chain: T1 sequence (Q9AXT8 1-912)
modifications: left off: 6xHis, N-terminal, cleaved | SUMO, N-terminal, state not stated
Q: With B3 as the molecule, how does the “oligomeric state by molar mass measurement” value [4] read?
A: Its value is “monomer”.

B4: CDx: ZMET2 mutated in the aromatic cage of the CD (F441A) (protein)
chain: T1 sequence (Q9AXT8 1-912) with F441A
modifications: left off: 6xHis, N-terminal, cleaved | SUMO, N-terminal, state not stated
Q: Which results are given for B4?
A: rate constant relative to wild type ZMET2, naked DNA (naked 157 bp DNA): comparable to wild type ZMET2; binding to H3K9me2 peptides relative to wild type ZMET2 [5]: significantly decreased compared to wild type ZMET2; fold decrease in affinity for H3Kc9me3 nucleosomes vs wild type ZMET2 (H3Kc9me3 mononucleosomes; fluorescence polarization, n=2): 4 fold

B5: BAHx: ZMET2 mutated in the aromatic cage of the BAH domain (W224L) (protein)
chain: T1 sequence (Q9AXT8 1-912) with W224L
modifications: left off: 6xHis, N-terminal, cleaved | SUMO, N-terminal, state not stated
Q: What does the source list for B5?
A: binding to H3K9me2 peptides relative to wild type ZMET2 [5]: did not show a defect, showing instead modestly tighter binding; affinity for H3Kc9me3 nucleosomes relative to wild type ZMET2 (H3Kc9me3 mononucleosomes; in words, n=4): modestly tighter affinity for H3Kc9me3 nucleosomes
